Drawing on ChEMBL document CHEMBL4382221, “First-in-class DAPK1/CSF1R dual inhibitors: Discovery of 3,5-dimethoxy-N-(4-(4-methoxyphenoxy)-2-((6-morpholinopyridin-3-yl)amino)pyrimidin-5-yl)benzamide as a potential anti-tauopathies agent” (Eur J Med Chem, 2019), this text covers inhibition, IC50 and Papp for 12 molecules.

SMILES strings stand for the structures. Active and inactive are the calls of the source. The rule behind the calls is not given here.

For data set [1], the target named is T1, Death-associated protein kinase 1 (Homo sapiens, UniProt P53355). In words: Inhibition of human DAPK1 (1 to 363 residues) at 10 uM using KKLNRTLSFAEPG as substrate after 120 mins in presence of 10 uM [gamma-33P]-ATP by filtration method relative to control. Put shortly: (§1)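 Radiometric HotSpot assay measuring substrate phosphorylation directly, with 10 μM ATP. Single-dose screen at 10 μM in duplicate, reported as mean % inhibition from two independent experiments.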
Target sequence in this assay (P53355 whole entry, looked up, the tested form may be a part): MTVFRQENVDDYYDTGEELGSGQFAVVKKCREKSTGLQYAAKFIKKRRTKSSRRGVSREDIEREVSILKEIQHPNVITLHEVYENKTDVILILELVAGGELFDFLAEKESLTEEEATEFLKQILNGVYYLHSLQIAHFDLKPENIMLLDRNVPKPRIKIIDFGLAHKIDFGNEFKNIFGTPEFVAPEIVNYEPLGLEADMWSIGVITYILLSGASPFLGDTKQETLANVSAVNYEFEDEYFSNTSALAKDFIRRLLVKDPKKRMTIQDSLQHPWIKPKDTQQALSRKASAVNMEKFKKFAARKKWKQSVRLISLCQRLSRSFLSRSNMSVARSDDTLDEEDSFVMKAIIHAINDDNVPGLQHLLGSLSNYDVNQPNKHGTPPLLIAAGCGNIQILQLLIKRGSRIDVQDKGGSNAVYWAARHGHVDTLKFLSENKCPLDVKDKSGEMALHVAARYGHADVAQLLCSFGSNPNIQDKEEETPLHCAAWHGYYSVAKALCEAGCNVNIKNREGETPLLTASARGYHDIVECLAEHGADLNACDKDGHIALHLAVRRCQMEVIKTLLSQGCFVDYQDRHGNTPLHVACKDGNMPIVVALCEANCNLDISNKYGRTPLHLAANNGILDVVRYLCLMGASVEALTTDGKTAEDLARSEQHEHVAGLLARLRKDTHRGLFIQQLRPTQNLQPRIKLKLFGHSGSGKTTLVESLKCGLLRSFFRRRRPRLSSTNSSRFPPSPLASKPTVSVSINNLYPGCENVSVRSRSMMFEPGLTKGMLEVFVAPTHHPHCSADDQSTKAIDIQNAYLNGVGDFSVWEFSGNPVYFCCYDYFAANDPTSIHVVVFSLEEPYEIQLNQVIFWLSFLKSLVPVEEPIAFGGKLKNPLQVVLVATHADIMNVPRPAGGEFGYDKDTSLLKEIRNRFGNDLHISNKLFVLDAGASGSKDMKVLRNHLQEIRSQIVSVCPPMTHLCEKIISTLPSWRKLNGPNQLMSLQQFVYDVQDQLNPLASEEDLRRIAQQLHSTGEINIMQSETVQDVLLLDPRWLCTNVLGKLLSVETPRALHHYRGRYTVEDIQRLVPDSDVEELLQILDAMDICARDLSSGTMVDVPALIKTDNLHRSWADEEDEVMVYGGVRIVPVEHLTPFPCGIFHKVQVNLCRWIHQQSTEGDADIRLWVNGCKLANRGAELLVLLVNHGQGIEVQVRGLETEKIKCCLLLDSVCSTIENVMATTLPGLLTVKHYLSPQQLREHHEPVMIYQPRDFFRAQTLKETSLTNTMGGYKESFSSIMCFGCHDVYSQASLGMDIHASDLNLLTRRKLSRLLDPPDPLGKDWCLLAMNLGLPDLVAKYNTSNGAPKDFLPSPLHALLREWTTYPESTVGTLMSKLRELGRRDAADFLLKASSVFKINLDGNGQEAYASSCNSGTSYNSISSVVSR

In data set [2] the target is T1, Death-associated protein kinase 1. In words: Inhibition of DAPK1 in HEK293 tau-BiFC cells assessed as reduction in forskolin-induced tau aggregation at 50 uM after 48 hrs by Hoechst staining based HCS analysis. Type of data set: cell-based. Put shortly: (§2)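 HEK293 cells expressing tau-BiFC were exposed to compounds at 50, 10 and 1 μM with forskolin (30 μM) as the tau aggregation activator for 48 h. BiFC fluorescence intensity was quantified as the read-out. Data are mean ± SD.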
Target sequence in this assay (P53355 whole entry, looked up, the tested form may be a part): as above

For data set [3] the target is unchanged. The data set is described as follows: Inhibition of human DAPK1 (1 to 363 residues) using KKLNRTLSFAEPG as substrate after 120 mins in presence of 10 uM [gamma-33P]-ATP by filtration method. Put shortly:
(§3)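 Radiometric HotSpot assay with direct measurement of phosphorylated substrate at 10 μM ATP. IC50 was taken from a duplicate 10-dose series, 3-fold dilutions starting at 20 μM, reported as mean.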
Target sequence in this assay (P53355 whole entry, the tested form may be a part): as the sequence (P53355 whole entry, looked up, the tested form may be a part) above

For data set [4], the target named is T2, Macrophage colony-stimulating factor 1 receptor (Homo sapiens, UniProt P07333). The data set is described as follows: Inhibition of human CSF1R using poly[Glu:Tyr] (4:1) as substrate after 120 mins in presence of 10 uM [gamma-33P]-ATP by filtration method. Put shortly: as §3
Data set [5] has as its target T2, Macrophage colony-stimulating factor 1 receptor. In words: Inhibition of human CSF1R at 10 uM using poly[Glu:Tyr] (4:1) as substrate after 120 mins in presence of 10 uM [gamma-33P]-ATP by filtration method relative to control. Put shortly:
as §1

The target in data set [6] is T1, Death-associated protein kinase 1. The data set is described as follows: Inhibition of human DAPK1 (1 to 363 residues) at 20 uM using KKLNRTLSFAEPG as substrate after 120 mins in presence of 10 uM [gamma-33P]-ATP by filtration method relative to control. Put shortly: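 Radiometric HotSpot kinase assay with 10 μM ATP. Compound tested at a single 20 μM concentration, reported as mean % inhibition from two independent experiments.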
Target sequence in this assay (P53355 whole entry, looked up, the tested form may be a part): as above

Data set [7] shares this target. In words: Inhibition of DAPK1 in HEK293 tau-BiFC cells assessed as reduction in forskolin-induced tau aggregation at 1 to 50 uM after 48 hrs by Hoechst staining based HCS analysis. Type of data set: cell-based. Put shortly:
as §2
Target sequence in this assay (P53355 whole entry, looked up, the tested form may be a part): as above

Data set [8] can be described thus: Effective permeability of the compound at 50 uM after 4 hrs by PAMPA. Type of data set: ADME. The settings on record: read-out: Peff. Put shortly: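 Parallel artificial membrane permeability assay across a BBB-PAMPA lipid membrane, reporting effective permeability (Pe) in 10^-6 cm/sec. […] Pe above 0.4 was taken as highly permeable, and above 10 as highly CNS bioavailable.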

The subject of a further data set is BV-2. In words: Anti-neuroinflammatory activity in mouse BV2 cells assessed as inhibition of LPS-stimulated NO production at 10 uM preincubated for 1 hr followed by LPS stimulation for 23 hrs by Griess reagent based assay relative to control. Type of data set: functional. Put shortly:
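Mouse BV-2 microglia were stimulated with LPS, with or without compound at 10 μM, and NO production was measured. Values are means ± SD of five independent experiments.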
In general terms: Nitrite, measured by Griess reagent, commonly stands in for NO production.

The target in data set [9] is T1, Death-associated protein kinase 1. In words: Inhibition of DAPK1 in HEK293 tau-BiFC cells assessed as reduction in forskolin-induced tau aggregation at 10 uM after 48 hrs by Hoechst staining based HCS analysis. Type of data set: cell-based. Put shortly: as §2
Target sequence in this assay (P53355 whole entry, looked up, the tested form may be a part): as above

The term inhibition denotes the relative decrease from the control value, in per cent. As a reminder, the IC50 is the midpoint of a concentration-inhibition curve.

T2 sequence (P07333 whole entry): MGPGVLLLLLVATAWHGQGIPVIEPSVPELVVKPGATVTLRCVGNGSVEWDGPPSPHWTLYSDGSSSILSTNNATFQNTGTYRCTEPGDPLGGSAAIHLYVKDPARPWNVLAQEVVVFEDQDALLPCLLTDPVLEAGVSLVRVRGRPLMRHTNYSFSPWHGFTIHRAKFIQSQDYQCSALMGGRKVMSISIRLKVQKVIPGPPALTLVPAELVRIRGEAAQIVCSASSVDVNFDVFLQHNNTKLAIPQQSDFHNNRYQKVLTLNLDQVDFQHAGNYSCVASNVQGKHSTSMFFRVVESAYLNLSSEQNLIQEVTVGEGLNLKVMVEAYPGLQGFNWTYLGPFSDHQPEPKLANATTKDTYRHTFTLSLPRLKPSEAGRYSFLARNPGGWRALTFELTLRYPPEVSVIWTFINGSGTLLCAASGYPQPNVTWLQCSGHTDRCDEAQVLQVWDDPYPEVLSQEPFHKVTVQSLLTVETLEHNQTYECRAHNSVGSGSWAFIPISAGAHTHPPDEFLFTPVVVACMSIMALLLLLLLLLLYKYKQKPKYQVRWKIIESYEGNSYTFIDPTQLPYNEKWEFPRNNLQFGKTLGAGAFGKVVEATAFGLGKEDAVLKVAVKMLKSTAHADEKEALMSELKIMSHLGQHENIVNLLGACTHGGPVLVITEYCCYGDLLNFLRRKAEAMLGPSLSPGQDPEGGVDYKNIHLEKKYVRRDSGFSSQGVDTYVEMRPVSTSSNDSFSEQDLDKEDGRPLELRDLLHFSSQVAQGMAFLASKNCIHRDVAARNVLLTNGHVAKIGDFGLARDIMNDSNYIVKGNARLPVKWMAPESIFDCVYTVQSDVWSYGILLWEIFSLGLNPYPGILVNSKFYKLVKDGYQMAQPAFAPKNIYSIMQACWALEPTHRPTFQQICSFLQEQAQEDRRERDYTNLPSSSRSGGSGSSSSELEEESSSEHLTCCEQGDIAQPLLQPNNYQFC

For `COc1ccc(Oc2nc(Nc3ccc(N4CCOCC4)cc3)ncc2NC(=O)c2cccc(OC)c2)cc1`, the results for the inhibition in [1] and in data set [5] were 75.1% and 91.8%, respectively. In addition, the inhibition result in data set [2] was “Active”. The IC50 was 7440 nM in data set [3] and 780 nM in data set [4].

Turning to `COc1ccc(Oc2nc(Nc3ccc(N4CCOCC4)cc3)ncc2NC(=O)c2cccc(C(F)(F)F)c2)cc1`, the inhibition in [6] amounted to 69.7%; in data set [5], 74.7%. Besides, the inhibition result in data set [7] was “inactive”. For the same molecule, the concentration for half-maximal inhibition (IC50) in [3] was 2610 nM; in [4], 4890 nM.

Regarding `COc1ccc(Oc2nc(Nc3ccc(N4CCOCC4)nc3)ncc2NC(N)=O)cc1`, the inhibition stood at 19.7% in data set [1] and 35.4% in data set [5].

As to `COc1ccc(Oc2nc(Nc3ccc(N4CCOCC4)cc3)ncc2NC(N)=O)cc1`, the inhibition in data set [6] worked out at 10.8%; in data set [5], 65%. The IC50 in data set [4] is 4420 nM.

Turning to `CC(=O)[C@H]1CC[C@H]2[C@@H]3CCC4=CC(=O)CC[C@]4(C)[C@H]3CC[C@]12C` [PROGESTERONE], the Papp at 4 h, 50 µM in data set [8] stood at 33.3 ×10⁻⁶ cm/s.

As to `COc1ccc(Oc2nc(Nc3ccc(N4CCOCC4)cc3)ncc2NC(=O)c2cc(OC)cc(OC)c2)cc1`, the inhibition is 66% in [6] and 95.3% in [5]. In data set [2], the inhibition result is “Active”. In addition, the IC50 in data set [3] amounted to 2770 nM; in data set [4], 120 nM. Moreover, the inhibition result (with BV-2; in data set [9]) was “inactive” throughout.

`COc1ccc(Oc2nc(Nc3ccc(N4CCCCC4)nc3)ncc2NC(N)=O)cc1`: the inhibition came to 31.7% in data set [1] and 28.4% in data set [5].

Take `NC(=O)Nc1cnc(Nc2ccc(N3CCOCC3)cc2)nc1Oc1ccc(C(F)(F)F)cc1`: the values for the inhibition in [6] and in [5] were 44.9% and 59.6%, respectively. Moreover, the inhibition result in [7] is “inactive”. Besides, in data set [3], the half-inhibitory concentration (IC50) was determined as 14300 nM.

Consider `COc1ccc(Oc2nc(Nc3ccc(N4CCCCC4)nc3)ncc2NC(=O)c2cc(OC)cc(OC)c2)cc1`, for which the inhibition was 67.3% in data set [1] and 76% in data set [5]. Further, in data set [2], the inhibition entry was “Active”. For the same molecule, the IC50 in data set [3] was determined as 2690 nM; in [4], 1720 nM.

For the molecule `COc1ccc(Oc2nc(Nc3ccc(F)cc3)ncc2NC(=O)c2cc(OC)cc(OC)c2)cc1`, the inhibition in [1] stood at 65%; in [5], 35.2%. Moreover, the inhibition entry in data set [2] was “Active”. For the same molecule, the IC50 in data set [3] is 4290 nM. The inhibition result in [9] is “inactive”.

Take `COc1ccc(Oc2nc(Nc3ccc(F)cc3)ncc2NC(N)=O)cc1`: the inhibition in data set [1] amounted to 17.1%; in [5], 21%.

Turning to `COc1cccc(Oc2nc(Nc3ccc(N4CCOCC4)cc3)ncc2NC(N)=O)c1`, the inhibition in data set [1] amounted to 15.8%; in data set [5], 77.6%. Also, in data set [4], the IC50 amounted to 1290 nM.
